# FLuc inhib CS = counter-screen for luciferase assay inhibitors: firefly luciferase inhibition; inhibition, % at 10 µM; P08659; 1.5% of 200,000 active; ATPLite firefly luciferase biochemical luminescence, 10 min;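 active means inhibition above about 50% when tested at 10 µM, limit read from the data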
# Target sequence (P08659 whole entry, looked up): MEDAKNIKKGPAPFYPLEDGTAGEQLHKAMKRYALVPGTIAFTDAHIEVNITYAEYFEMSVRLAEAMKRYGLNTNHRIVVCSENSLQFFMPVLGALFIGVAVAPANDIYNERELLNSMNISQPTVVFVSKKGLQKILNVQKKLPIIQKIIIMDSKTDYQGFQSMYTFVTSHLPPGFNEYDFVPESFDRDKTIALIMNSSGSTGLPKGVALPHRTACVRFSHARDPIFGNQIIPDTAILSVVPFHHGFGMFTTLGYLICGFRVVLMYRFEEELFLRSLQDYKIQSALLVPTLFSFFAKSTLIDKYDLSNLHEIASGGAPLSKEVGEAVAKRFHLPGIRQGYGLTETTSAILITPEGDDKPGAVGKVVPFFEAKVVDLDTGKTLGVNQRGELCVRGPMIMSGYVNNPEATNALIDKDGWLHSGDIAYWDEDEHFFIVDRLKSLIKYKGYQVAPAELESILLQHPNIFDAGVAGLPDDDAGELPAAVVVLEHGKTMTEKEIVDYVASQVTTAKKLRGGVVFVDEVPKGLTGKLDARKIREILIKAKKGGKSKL
# PPC-1+TRAIL kill = kills PPC-1 cancer cells in the presence of TRAIL. PPC-1 cells + TRAIL, ATPLite viability luminescence. 0.41% of 220,000 active. cell killing (% activity), % at 4 µM or 5 µM;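 active means cell killing above 50% in the first pass at 4 µM, then a duplicate retest at 5 µM averaging 50% or more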;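 further: plate controls were cells with TRAIL plus DMSO for no effect and medium-only wells lacking cells for full effect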
# C8 TRAIL sens = caspase-8 TRAIL sensitization. NB7+C8 cells + TRAIL, ATPlite viability luminescence. inhibition (viability loss, TRAIL sensitization), % at 10 µM. 1% of 360,000 active. AID 624354;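 active means compounds causing at least 50% loss of cell viability in the single-dose screen, relative to plate controls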
# FLuc stim CS = affects firefly luciferase, flagging false hits in luciferase stimulation screens; 200,000 tested, under 10 active; ATPlite luciferase biochemical, luminescence, 10 min; 0 = ATP-free wells, 1 = DMSO control; activation factor at 10 µM; P08659;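 active means luciferase activation factor, scaled between plate controls, of at least 2 with compound at 10 µM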
#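 Assay system: Luciferase/luciferin detection reagent, cell-free biochemical luciferase assay / Also added: ATP substrate / Schedule: 10 min at ambient temperature / Measured by: luminescence measurement of luciferase light output / Benchmarks: low control with PBS replacing ATP, high control enzyme plus ATP without compound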
# Platelet DG rel = modulates dense granule release in human platelets. human platelet-rich plasma, SFLLRN dense granule ATP release, luminescence. inhibition, %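 (compounds screened at 7.5 µM in platelet-rich plasma)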. 0.22% of 300,000 active;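 active means mean replicate score, as percent of positive control, at or above 50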
# Starred values were filed as active, the others as inactive; nt = no result shown. Only some compounds are listed: those with a hit (about 1.6% of all), similar ones and a draw of the others.
SMILES,FLuc inhib CS,PPC-1+TRAIL kill,C8 TRAIL sens,FLuc stim CS,Platelet DG rel
c1ccc2c(C3=NNC(=NC4CCCCC4)SC3)c[nH]c2c1,-1.5,-1.3,3.0,1,-0.3
COc1ccc(/C=N/NC(=S)Nc2cccc(C(=O)O)c2)cc1,55.5*,41.4,20.6,0.4,0.8
CCn1c2c(c(=N)c3c1CCC3)CCCC2,nt,-8.0,15.2,nt,23.9
C[C@@H]1COC(=O)[C@H](Cc2ccc(F)cc2)CC/C=C/C[C@@H](CC(=O)N[C@@H](CO)Cc2ccccc2)C(=O)N1,nt,nt,7.4,nt,nt
CC1(C(=O)NS(=O)(=O)c2cccc(C#N)c2)CCN1C(=O)C1(c2ccccc2)CC1 (stereo not drawn),nt,nt,6.1,nt,nt
Cc1ccnc(NC(=S)NC(=O)c2cccs2)c1,87.2*,61.1*,88.8*,0.1,5.7
Cc1cc(C(=O)COC(=O)c2ccc3c(c2)OCO3)c(C)n1CC1CCCO1 (stereo not drawn),67.1*,32.2,0.8,0.3,11.5
CCC(=O)N1CCCC(C)(C(=O)Nc2ccc3oc(CC)nc3c2)C1 (stereo not drawn),nt,nt,-9.9,nt,nt
CN=c1scc(-c2cccs2)n1/N=C/c1ccccc1O,93.9*,74.0*,93.6*,0.1,11.5
C[C@@H](c1ccccc1)N1C[C@@H](COCc2ccccc2)Oc2cc(N3CCC[C@H]3CO)ccc2S1(=O)=O,nt,nt,16.1,nt,nt
CC(=O)CSc1ccc(-c2nc3cc(C)c(C)cc3[nH]2)cn1,85.1*,nt,78.0*,0.1,-11.2
COC(=O)C1=C(C)NC(C)=C(C(=O)OC)C1c1ccc2ccccc2n1,-4.6,29.4,1.4,1,-3.6
C/C(=N\OC(=O)c1c(-c2ccccc2Cl)noc1C)c1ccncc1,-5.4,14.5,-10.1,1.1,-5.5
O=C(N/N=C/c1c[nH]c2ccccc12)c1cc(-c2ccccc2)n[nH]1,3.5,37.4,4.2,1,-3.7
O=C(OCC12CC3CC(CC(C3)C1)C2)c1ccc(NCc2cc(O)ccc2O)cc1,nt,nt,92.5*,nt,nt
C(=C\c1ccc2ccccc2n1)/c1ccccc1,nt,43.5,72.8*,nt,45.0
CCCCNc1c(CC(C)C)nc2nc(C)cc(C)n12,nt,nt,-4.5,nt,nt
O=C(NC1CCCC1)C(c1ccccc1)n1c(CSCCOc2ccccc2)nc2ccccc21 (stereo not drawn),nt,nt,-7.6,nt,nt
COc1ccc(-c2nn(-c3ccccc3)cc2/C=N/N=C(N)N)cc1OC,-1.2,55.1*,24.8,1,-12.4
O=C1NC(Cc2ccccc2)c2nc3ccc(F)cc3c(=O)n2-c2ncccc21 (stereo not drawn),nt,nt,8.7,nt,nt
C/C(=N/NC(=O)c1ccccn1)c1ccco1,70.0*,32.8,54.2*,0.3,40.4
Nc1nc2sc3c(c2cc1C(=O)NCC(=O)O)CCCC3,nt,nt,51.6*,nt,-3.2
CCC(C(=O)Nc1cc(Cl)c(OC)cc1OC)c1ccccc1 (stereo not drawn),-8.6,0.8,-6.7,1.1,11.8
Cc1cccc(/C(N)=N/OC(=O)CCC2CCCCC2)c1,53.5*,10.6,-2.6,0.5,-6.6
O=C1CC(c2ccc3c(c2)OCCO3)Oc2ccc([N+](=O)[O-])cc21 (stereo not drawn),nt,nt,64.0*,nt,12.9
SMILES,FLuc inhib CS,PPC-1+TRAIL kill,C8 TRAIL sens,FLuc stim CS,Platelet DG rel
C(=NN1CCCCCC1)c1ccc2ccccc2n1,nt,nt,90.2*,nt,nt
COc1ccc(/C=C/C(=O)c2ccccc2)c(OC)c1,71.4*,21.9,17.3,0.3,0.9
Cc1ccc(C(=O)/C=C2\NCC(C)NC2=O)cc1 (stereo not drawn),68.7*,37.7,43.1,0.3,-15.6
Cc1cccc(C)c1-n1nnnc1C1(C)CCC(=O)N1Cc1cccnc1 (stereo not drawn),nt,nt,-15.2,nt,nt
CCc1nc2ccc(C(=O)N(CC)CCN(C)C)cn2c1N(C=O)CCC(C)C,nt,nt,-4.4,nt,nt
CCCCCCCCOC(=O)c1c(CSC(=N)N)n(C)c2cc(Br)c(OC(C)=O)cc12,nt,-1.5,92.4*,nt,3.1
CN=c1scc(C)n1/N=C/c1ccc(O)c(O)c1O,96.6*,6.5,39.3,0,16.2
O=C(COc1ccccc1)Nc1cccc(-c2ccc(N3CCOCC3)nn2)c1,nt,nt,70.1*,nt,12.4
O=S1(=O)N[C@@H](Cc2ccccc2)COc2cc(N3CCN(Cc4ccccc4F)CC3)ccc21,nt,nt,-10.0,nt,nt
CCCCn1c(Nc2ccccc2)nc2ccccc21,0.0,-5.5,-5.0,1,-4.0
Nc1ccc(N=Nc2ccc(N)cc2)cc1,64.0*,18.2,48.3,0.4,-2.5
CCOC(=O)c1c(C)nc2c(c1-c1cc(OC)ccc1OC)C(=O)c1ccccc1-2,-5.0,-4.5,67.8*,1.1,-6.5
CCOC(=O)[C@]12CCCC=C1N(Cc1ccccc1)C(=O)[C@H](CC(=O)N1CCN(C(=O)c3ccco3)CC1)C2,nt,nt,-8.0,nt,nt
Cc1cccc(C(=O)O/N=C(\N)c2ccc(Br)cc2)c1,25.0,0.6,34.7,0.8,-2.3
COc1ccccc1NC(=O)c1nc(S(=O)(=O)Cc2ccccc2)ncc1Cl,nt,nt,94.5*,nt,8.0
Cn1c(=O)c2c(nc(CN3CCCCC3)n2CCCc2ccccc2)n(C)c1=O,nt,nt,0.5,nt,2.0
O=C(NC(=S)Nc1cccnc1Cl)c1ccco1,57.9*,4.0,23.0,0.4,14.4
Cn1c(=O)c2c(SCC(=O)Nc3ccccc3F)nc(C3CC3)nc2n(C)c1=O,nt,nt,49.6*,nt,9.7
C/C(=N\NC(=O)c1cc2ccccc2cc1O)c1cccs1,nt,nt,52.5*,nt,6.4
Cn1c(Oc2cccnc2CN2CCCC2)nc2cc(-c3cccc(C(F)(F)F)c3)sc2c1=O,nt,nt,3.5,nt,nt
CCOc1ccc2nc(NC(=O)CN3CCC(n4nnc5cc(C(F)(F)F)ccc54)CC3)sc2c1,3.6,12.7,56.0*,1,-10.8
CC(C)Cn1c(SCC(=O)O)nnc1-c1cccc(S(=O)(=O)N2CCOCC2)c1,nt,nt,-8.1,nt,nt
O=C(NNc1nc2c(F)cccc2s1)c1cc(=O)c2ccccc2o1,54.8*,12.1,16.2,0.5,1.6
CCOc1cc(/C=N\NC(=O)c2ccc(NC(=O)C(C)(C)C)cc2)ccc1OC(=O)c1ccc(C)cc1,-2.1,12.1,15.4,1,-1.4
Cc1ccc(/C(N)=N/OC(=O)c2cccc(Cn3cc(C(F)(F)F)ccc3=O)c2)cc1,nt,3.5,80.7*,nt,-5.1
SMILES,FLuc inhib CS,PPC-1+TRAIL kill,C8 TRAIL sens,FLuc stim CS,Platelet DG rel
CC1CCN(c2ccc(-c3cccc(NC(=O)c4ccco4)c3)nn2)CC1,nt,nt,86.3*,nt,5.1
COc1ccc(S(=O)(=O)N(C)C[C@@H]2Oc3cc(Br)ccc3S(=O)(=O)N([C@H](C)CO)C[C@@H]2C)cc1,nt,nt,5.3,nt,nt
Cn1c(C(=O)N2CCc3ccccc3C2)cc2oc3ccccc3c21,10.5,5.1,2.1,0.9,-1.8
COc1ccccc1/C=C/C(=O)OCC(=O)Nc1c(F)cccc1F,63.9*,-0.3,-1.2,0.4,16.8
CCOC(=O)C1(C)CCCCCN1C(=O)/C=C/c1ccccc1 (stereo not drawn),nt,nt,-7.7,nt,nt
CC1(C(=O)NCc2ccco2)CCN1C(=O)C1(c2ccccc2)CC1 (stereo not drawn),nt,nt,4.4,nt,nt
Oc1ccccc1N=N/C(=N/Nc1ccccc1O)c1ccccc1,nt,nt,-11.7,nt,-0.9
CCn1c(-c2ccccc2)csc1=Nc1ccc(S(=O)(=O)O)cc1,54.4*,20.1,18.7,0.5,0.3
COC(=O)Cc1ccc(NC(=S)N2CCN(C)CC2)cc1,56.4*,21.1,-2.3,0.4,-6.8
COC(=O)c1cccc(NC(=O)c2ccc3c(c2)C(=O)N(CC2CCCO2)C3=O)c1 (stereo not drawn),6.8,12.6,1.6,0.9,1.7
